Laboratory results reported in publication PMC7509213 (iScience, 2020).
Read-outs that look alike come from different tables or passages of the source.

How the values were obtained:
RPB1 subunit of RNAPII [1] = assay: RPB1 degradation in HeLa cells; type: cell-based, human
XPB = target: T1, XPB (Homo sapiens, UniProt P19447); assay: XPB degradation in cells; type: cell-based; details: 10 μM, western blot
T1 sequence (P19447 1-782): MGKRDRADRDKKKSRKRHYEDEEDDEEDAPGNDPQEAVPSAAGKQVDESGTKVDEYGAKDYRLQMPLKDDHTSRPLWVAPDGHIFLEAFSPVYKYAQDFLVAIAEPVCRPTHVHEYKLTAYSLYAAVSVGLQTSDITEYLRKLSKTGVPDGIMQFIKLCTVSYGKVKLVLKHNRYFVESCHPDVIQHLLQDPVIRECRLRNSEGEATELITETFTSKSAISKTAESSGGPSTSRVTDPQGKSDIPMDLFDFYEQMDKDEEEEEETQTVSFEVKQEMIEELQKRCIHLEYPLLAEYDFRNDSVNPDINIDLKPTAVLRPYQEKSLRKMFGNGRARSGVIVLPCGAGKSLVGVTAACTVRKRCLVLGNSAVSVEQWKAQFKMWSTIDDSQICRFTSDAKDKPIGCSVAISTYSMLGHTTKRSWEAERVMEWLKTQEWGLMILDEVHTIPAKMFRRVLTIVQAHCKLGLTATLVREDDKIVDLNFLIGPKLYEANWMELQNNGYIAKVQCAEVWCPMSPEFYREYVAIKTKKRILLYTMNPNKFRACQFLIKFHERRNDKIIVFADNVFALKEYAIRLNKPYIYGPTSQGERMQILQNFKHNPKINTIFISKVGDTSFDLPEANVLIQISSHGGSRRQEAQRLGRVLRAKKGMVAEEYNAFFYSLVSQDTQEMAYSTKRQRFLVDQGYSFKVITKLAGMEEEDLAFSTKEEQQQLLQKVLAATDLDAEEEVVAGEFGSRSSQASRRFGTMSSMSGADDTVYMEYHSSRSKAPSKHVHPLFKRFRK

PC3 cells = assay: PC3 proliferation under hypoxia or normoxia; type: cell-based, human; details: for IC50: Homo sapiens, PC-3, 48 h
In short: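 PC3 cells seeded at 5,000/well and held at 1% O2 in a humidified chamber at 37°C for 48 h (normoxia 20% O2) before 48 h exposure to test compound. A 1 μCi [3H]-thymidine pulse per well was given for 6 h, then cells were harvested onto glass-fibre filters for scintillation counting. Proliferation is relative to DMSO, mean ± SEM, n = 3, and IC50 values were derived from these curves.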

RPB1 subunit of RNAPII [2] = assay: RPB1 degradation in PC3 cells under hypoxia; type: cell-based, human; details: PC3, 10 μM, 1% O2
TFIIH = TFIIH (Homo sapiens, UniProt P19447); assay: DNA-dependent ATPase activity assay of purified TFIIH; type: biochemical; details: 200 nM
In short: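 Purified TFIIH, DNA-dependent ATPase assay. It was started with TFIIH, run for 2 h, and stopped with EDTA. Mixture was spotted on PEI-cellulose TLC and developed in 0.5 M LiCl/1 M HCOOH. Released 32Pi was quantified by phosphorimaging relative to DMSO, mean ± SE, n = 3.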

[3] = lethal case dosed with 18 mg/m^2 F60008; ref Kitzen et al., 2009; cited from earlier work
RPB1 subunit of RNAPII [4] = assay: RPB1 degradation in C342T XPB knock-in cells; type: cell-based, human; details: 1μM

CC(=O)S[C@@H]1CC2=CC(=O)CC[C@]2(C)[C@H]2CC[C@@]3(C)[C@@H](CC[C@@]34CCC(=O)O4)[C@H]12 [spironolactone]
effect on RPB1 degradation induced by G-2 (RPB1 subunit of RNAPII [1]; 10 μM SP combined with 1 μM G-2): rescued RPB1 from degradation | stability of RPB1 (RPB1 subunit of RNAPII [1]; HeLa, 10 μM): no effect | degradation of XPB (XPB): caused degradation of the majority of XPB

COc1cccc2c1C(=O)c1c(O)c3c(c(O)c1C2=O)C[C@@](O)(C(=O)CO)C[C@@H]3O[C@H]1C[C@H](N)[C@H](O)[C@H](C)O1 [doxorubicin]
potency under hypoxia versus normoxia (PC3 cells; PC3, 1% O2 vs 20% O2): decreased

O=C(Oc1cccc(F)c1OC(=O)c1cccc(O)c1)c1cccc(O)c1 [WZB117, 2-Fluoro-6-(m-hydroxybenzoyloxy) phenyl m-hydroxybenzoate]
effect on RNAPII degradation triggered by 3 μM G-2 and hypoxia (RPB1 subunit of RNAPII [2]): antagonizes

CC(C)[C@]12O[C@H]1[C@@H]1O[C@]13[C@]1(O[C@H]1C[C@H]1C4=C(CC[C@@]13C)C(=O)OC4)[C@@H]2O [triptolide, (1S,2S,4S,5S,7R,8R,9S,11S,13S)-8-hydroxy-1-methyl-7-propan-2-yl-3,6,10,16 tetraoxaheptacyclo[11.7.0.0^2,4.0^2,9.0^5,7.0^9,11.0^14,18] icos-14(18)-en-17-one]
ATPase activity of TFIIH (TFIIH): nearly completely inhibited | IC50 (PC3 cells; read-out: IC50, PC3 proliferation under hypoxia): 1.5 nM | IC50 (PC3 cells; read-out: IC50, PC3 proliferation under normoxia): 4.5 nM | fold enhancement of anti-proliferative effect (IC50) during hypoxia (PC3 cells; PC3, hypoxia vs normoxia): three-fold | effect size during hypoxia (PC3 cells; hypoxic PC3 cells): 0.71 | Maximum serum levels [3]: 58.5 ng/mL

α-amanitin
degradation of Rpb1 in C342T XPB isogenic cell line (RPB1 subunit of RNAPII [4]): induced the degradation of Rpb1
